Data as given in ChEMBL document CHEMBL3124934, “Identification of a methoxynaphthalene scaffold as a core replacement in quinolizidinone amide M(1) positive allosteric modulators” (Bioorg Med Chem Lett, 2014).

Assays:
[1] = Apparent permeability of the compound; format: physicochemical; details: not told
[2] = molecular target: T1, Muscarinic acetylcholine receptor M1 (Homo sapiens) (UniProt P11229); test: Positive allosteric modulation of human muscarinic M1 receptor expressed CHO cells assessed as intrinsic potency of acetylcholine-induced calcium mobilization by FLIPR assay relative to control; format: functional, cell-based
T1 sequence (whole entry): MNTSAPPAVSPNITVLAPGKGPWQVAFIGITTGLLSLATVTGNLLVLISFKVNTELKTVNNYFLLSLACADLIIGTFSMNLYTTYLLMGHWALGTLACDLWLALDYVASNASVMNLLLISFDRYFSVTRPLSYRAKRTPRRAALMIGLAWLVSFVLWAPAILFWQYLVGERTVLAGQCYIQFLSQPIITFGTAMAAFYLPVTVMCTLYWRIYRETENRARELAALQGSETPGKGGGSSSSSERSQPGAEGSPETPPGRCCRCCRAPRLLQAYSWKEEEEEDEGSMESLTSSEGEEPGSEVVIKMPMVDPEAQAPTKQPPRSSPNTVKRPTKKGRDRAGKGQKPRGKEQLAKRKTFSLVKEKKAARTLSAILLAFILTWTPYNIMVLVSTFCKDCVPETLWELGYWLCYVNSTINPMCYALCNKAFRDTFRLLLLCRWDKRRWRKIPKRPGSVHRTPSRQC
How it was run: (§1)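 Human M1 receptor expressed in CHO cells, with calcium mobilization read by FLIPR. Inflection point (IP, nM) and % max response are taken as the numerical average of at least two experiments. Interassay variability was ±30% for IP unless noted otherwise.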

[3] = molecular target: T1, Muscarinic acetylcholine receptor M1 (Homo sapiens); test: Positive allosteric modulation of human muscarinic M1 receptor expressed CHO cells assessed as intrinsic potency of acetylcholine-induced calcium mobilization by FLIPR assay; format: functional, cell-based; how it was run: as §1
[4] = molecular target: Multidrug resistance protein 1a (Rattus norvegicus, UniProt Q6PSM0); test: Activity at rat MDR1a assessed as ratio of permeability from basolateral to apical side over permeability from apical to basolateral side by cell based assay
Sequence of Multidrug resistance protein 1a (Q6PSM0 whole entry): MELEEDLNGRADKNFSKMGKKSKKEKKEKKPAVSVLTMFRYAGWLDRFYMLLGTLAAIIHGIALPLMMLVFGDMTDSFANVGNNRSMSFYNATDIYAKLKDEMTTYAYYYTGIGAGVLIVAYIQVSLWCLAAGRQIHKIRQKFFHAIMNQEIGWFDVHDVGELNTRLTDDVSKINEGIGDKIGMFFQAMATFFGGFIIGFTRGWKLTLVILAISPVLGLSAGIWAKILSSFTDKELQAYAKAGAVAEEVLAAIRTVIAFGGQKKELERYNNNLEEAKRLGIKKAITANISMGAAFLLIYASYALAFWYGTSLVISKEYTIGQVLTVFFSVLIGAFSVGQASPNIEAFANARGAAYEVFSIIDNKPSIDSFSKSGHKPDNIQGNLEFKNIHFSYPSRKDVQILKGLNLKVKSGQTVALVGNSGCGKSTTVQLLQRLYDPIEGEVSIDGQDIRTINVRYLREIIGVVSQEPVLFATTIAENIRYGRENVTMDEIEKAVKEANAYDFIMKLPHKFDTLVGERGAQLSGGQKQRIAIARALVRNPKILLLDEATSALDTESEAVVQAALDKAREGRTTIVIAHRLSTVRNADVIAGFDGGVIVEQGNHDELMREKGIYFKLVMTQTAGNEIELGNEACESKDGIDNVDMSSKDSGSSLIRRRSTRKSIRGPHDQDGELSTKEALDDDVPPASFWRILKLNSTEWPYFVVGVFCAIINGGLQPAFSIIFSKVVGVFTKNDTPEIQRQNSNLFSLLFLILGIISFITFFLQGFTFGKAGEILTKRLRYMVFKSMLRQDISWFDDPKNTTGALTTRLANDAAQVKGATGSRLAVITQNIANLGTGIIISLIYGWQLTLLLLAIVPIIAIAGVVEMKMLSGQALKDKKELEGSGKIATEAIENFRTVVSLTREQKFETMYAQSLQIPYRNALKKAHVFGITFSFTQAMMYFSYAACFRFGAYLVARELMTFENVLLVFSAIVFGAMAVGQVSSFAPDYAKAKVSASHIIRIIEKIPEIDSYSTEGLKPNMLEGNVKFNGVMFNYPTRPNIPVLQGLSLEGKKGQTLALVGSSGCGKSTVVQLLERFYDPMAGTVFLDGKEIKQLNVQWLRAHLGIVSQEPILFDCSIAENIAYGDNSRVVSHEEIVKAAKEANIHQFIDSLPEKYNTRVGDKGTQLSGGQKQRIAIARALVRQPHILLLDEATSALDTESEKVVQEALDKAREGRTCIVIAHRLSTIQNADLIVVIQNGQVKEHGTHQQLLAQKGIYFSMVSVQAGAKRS

[5] = molecular target: ATP-dependent translocase ABCB1 (Homo sapiens, UniProt P08183); test: Activity at human MDR1 assessed as ratio of permeability from basolateral to apical side over permeability from apical to basolateral side by cell based assay
Sequence of ATP-dependent translocase ABCB1 (P08183 whole entry): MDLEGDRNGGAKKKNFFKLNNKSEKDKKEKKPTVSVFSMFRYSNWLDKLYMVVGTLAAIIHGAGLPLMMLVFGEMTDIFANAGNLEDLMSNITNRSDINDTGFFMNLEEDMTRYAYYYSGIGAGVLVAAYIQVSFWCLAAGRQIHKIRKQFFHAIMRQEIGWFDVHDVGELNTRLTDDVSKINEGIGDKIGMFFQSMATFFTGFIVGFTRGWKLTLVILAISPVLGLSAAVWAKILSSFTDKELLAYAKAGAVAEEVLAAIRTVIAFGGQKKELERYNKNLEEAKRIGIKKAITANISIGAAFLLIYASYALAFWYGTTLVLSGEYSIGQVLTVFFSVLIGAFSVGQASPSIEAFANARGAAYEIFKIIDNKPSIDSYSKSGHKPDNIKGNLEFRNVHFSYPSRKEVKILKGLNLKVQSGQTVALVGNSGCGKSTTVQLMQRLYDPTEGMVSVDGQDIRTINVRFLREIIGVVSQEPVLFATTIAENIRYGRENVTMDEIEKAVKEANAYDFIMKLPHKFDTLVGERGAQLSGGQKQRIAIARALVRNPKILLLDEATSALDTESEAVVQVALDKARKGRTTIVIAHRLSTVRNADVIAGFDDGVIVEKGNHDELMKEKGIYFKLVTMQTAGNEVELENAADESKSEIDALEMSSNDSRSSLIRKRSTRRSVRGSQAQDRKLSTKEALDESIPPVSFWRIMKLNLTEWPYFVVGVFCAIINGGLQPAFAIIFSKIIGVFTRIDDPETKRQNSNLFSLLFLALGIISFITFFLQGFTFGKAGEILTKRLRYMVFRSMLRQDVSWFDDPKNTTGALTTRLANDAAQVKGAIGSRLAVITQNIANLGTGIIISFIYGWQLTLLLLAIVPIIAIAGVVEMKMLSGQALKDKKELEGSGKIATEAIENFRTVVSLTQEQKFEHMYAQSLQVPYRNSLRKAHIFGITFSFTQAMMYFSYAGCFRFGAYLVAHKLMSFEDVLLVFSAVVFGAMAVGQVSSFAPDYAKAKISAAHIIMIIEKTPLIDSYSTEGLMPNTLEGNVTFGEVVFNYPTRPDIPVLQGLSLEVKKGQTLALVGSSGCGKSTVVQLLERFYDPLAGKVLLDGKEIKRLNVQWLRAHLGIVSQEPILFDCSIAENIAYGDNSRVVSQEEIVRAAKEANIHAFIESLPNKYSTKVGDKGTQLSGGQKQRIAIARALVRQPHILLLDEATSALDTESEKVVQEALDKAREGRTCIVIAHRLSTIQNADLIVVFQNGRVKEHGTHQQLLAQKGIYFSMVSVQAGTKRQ

[6] = Plasma protein binding in rat plasma; format: ADME, cell-free; details: read-out: PPB (converted)
[7] = Ratio of drug level in brain to plasma in Sprague-Dawley rat at 10 mg/kg, po; format: ADME, organism-based; parameters: dose 10 mg/kg, route oral; details: read-out: BPR
Brain = test: Drug level in Sprague-Dawley rat brain at 10 mg/kg, po; format: ADME, organism-based; parameters: dose 10 mg/kg, route oral; details: in vivo, read-out: Drug uptake; further: time not given here
Plasma = test: Plasma concentration in Sprague-Dawley rat at 10 mg/kg, po; format: ADME, organism-based; parameters: dose 10 mg/kg, route oral; details: in vivo; further: time not given here
[8] = Ratio of drug level in cerebrospinal fluid in Sprague-Dawley rat at 10 mg/kg, po to unbound fraction in rat plasma; format: ADME, organism-based, CSF/Plasma; parameters: dose 10 mg/kg, route oral; details: in vivo
Cerebrospinal fluid = test: Drug level in Sprague-Dawley rat cerebrospinal fluid at 10 mg/kg, po; format: ADME, organism-based; parameters: dose 10 mg/kg, route oral; details: in vivo, read-out: Drug uptake; further: time not given here
[9] = molecular target: T1, Muscarinic acetylcholine receptor M1 (Homo sapiens); test: Positive allosteric modulation of human muscarinic M1 receptor expressed CHO cells assessed as intrinsic potency of acetylcholine-induced calcium mobilization by FLIPR assay relative to acetylcholine; format: functional, cell-based; how it was run: as §1

SMILES	Papp [1] [×10⁻⁶ cm/s]	%max [2] [%]	Activity [3] [nM]	Ratio [4]	Ratio [5]	fraction unbound [6]	Kp [7]	concentration (Brain) [nM]	concentration (Plasma) [nM]	Ratio [8]	concentration (Cerebrospinal fluid) [nM]	fold change (FC) [9]
COc1c(C(=O)N[C@H]2CCCC[C@@H]2O)cc(CN2CCC(C#N)(c3ccccn3)CC2)c2ccccc12	31	62	303	2.3	1.7	–	–	–	–	–	–	–
COc1c(C(=O)N[C@H]2CCCC[C@@H]2O)cc(CN2CCN(c3cnn(C)c3)CC2)c2ccccc12	–	83	3900	–	–	–	–	–	–	–	–	–
COc1c(C(=O)N[C@H]2CCCC[C@@H]2O)cc(Cc2ccc(-c3cnn(C)c3)nc2)c2ccccc12	27	77	17	1.4	1.1	0.001	0.06	1600	29000	–	–	–
COc1ccc(Cc2cc(C(=O)N[C@H]3CCCC[C@@H]3O)c(OC)c3ccccc23)cn1	–	85	140	–	–	–	–	–	–	–	–	–
COc1ccc(Cc2cc(C(=O)O)c(OC)c3ccccc23)cc1	–	–	3330	–	–	–	–	–	–	–	–	–
COc1c(C(=O)N[C@H]2CCCC[C@@H]2O)cc(Cc2ccc(-n3cccn3)nc2)c2ccccc12	31	83	87	3.2	1.7	0.014	0.17	370	2100	0.34	8.7	–
COc1c(C(=O)O)cc(CN2CCC(C#N)(c3ccccn3)CC2)c2ccccc12	–	–	5400	–	–	–	–	–	–	–	–	–
COc1c(C(=O)N[C@H]2CCCC[C@@H]2O)cc(Cc2ccc(SC)nc2)c2ccccc12	–	76	170	–	–	–	–	–	–	–	–	–
C=Cc1ccc(Cc2cc(C(=O)N[C@H]3CCCC[C@@H]3O)c(OC)c3ccccc23)cn1	–	88	74	–	–	–	–	–	–	–	–	–
COc1c(C(=O)N[C@H]2CCCC[C@@H]2O)cc(CN2CCN(c3cc4ccccc4cn3)CC2)c2ccccc12	–	57	4000	–	–	–	–	–	–	–	–	–
COc1c(C(=O)N[C@H]2CCCC[C@@H]2O)cc(Cc2ccc(-c3cccnc3)nc2)c2ccccc12	28	73	24	1.5	0.9	0.006	0.2	860	4900	0.38	11	10
COc1c(C(=O)N[C@H]2CCCC[C@@H]2O)cc(Cc2ccc(C)nc2)c2ccccc12	35	93	121	2.1	1.6	0.016	0.21	1200	6020	0.9	91	100
CCc1ccc(Cc2cc(C(=O)N[C@H]3CCCC[C@@H]3O)c(OC)c3ccccc23)cn1	–	73	190	–	–	–	–	–	–	–	–	–
N#CC1(c2ccccn2)CCN(Cc2cc(C(=O)N[C@H]3CCCC[C@@H]3O)c(=O)n3ccccc23)CC1	29	–	–	21.1	11.1	–	–	–	–	–	–	–

Other lines, results leading:

Papp [1] [×10⁻⁶ cm/s]	%max [2] [%]	Activity [3] [nM]	Ratio [4]	Ratio [5]	fraction unbound [6]	Kp [7]	concentration (Brain) [nM]	concentration (Plasma) [nM]	Ratio [8]	concentration (Cerebrospinal fluid) [nM]	fold change (FC) [9]	SMILES
32	74	260	1.9	1.3	0.1	0.22	420	2060	< 0.1	5	–	COc1c(C(=O)N[C@H]2CCCC[C@@H]2O)cc(Cc2ccc(Cl)nc2)c2ccccc12
–	35	9100	–	–	–	–	–	–	–	–	–	O=C(N[C@H]1CCCC[C@@H]1O)c1cc(Cc2ccc(Cl)nc2)c2ccccc2c1O
–	68	1100	–	–	–	–	–	–	–	–	–	C=CCOc1c(C(=O)N[C@H]2CCCC[C@@H]2O)cc(Cc2ccc(Cl)nc2)c2ccccc12
–	37	980	–	–	–	–	–	–	–	–	–	CCOc1c(C(=O)N[C@H]2CCCC[C@@H]2O)cc(Cc2ccc(Cl)nc2)c2ccccc12
–	18	> 10000	–	–	–	–	–	–	–	–	–	CC(=O)Oc1c(C(=O)N[C@H]2CCCC[C@@H]2O)cc(Cc2ccc(Cl)nc2)c2ccccc12
–	47	7400	–	–	–	–	–	–	–	–	–	CCc1c(C(=O)N[C@H]2CCCC[C@@H]2O)cc(Cc2ccc(Cl)nc2)c2ccccc12
